Assay results published in ChEMBL document CHEMBL1914423, “New imidazo[2,1-b]thiazole derivatives: synthesis, in vitro anticancer evaluation, and in silico studies” (Eur J Med Chem, 2011).

Tests used:
[1] = Antiproliferative activity against human A375P cells after 48 hrs by MTT assay; assay type: functional, cell-based
Summary of the method: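 A375P cells in DMEM with 10% FBS at 37 °C, 5% CO2. Seeded at 5×10³ cells/well, held 24 h, then treated with 12-point 3-fold serial dilutions for 48 h. Viability by MTT reduction. IC50 values are means of triplicate experiments.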

HL-60(TB) = assay: Anticancer activity against human HL-60(TB) cells assessed as cell growth at 10^-5 M after 48 hrs by SRB assay; assay type: functional; details: HL-60, 48 h, read-out: Activity
Summary of the method: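 NCI-60 single-dose screen. Cells in RPMI 1640 with 5% FBS and 2 mM L-glutamine were plated at 5000–40,000 cells/well and preincubated 24 h at 37 °C before one compound concentration. Time-zero plates were TCA-fixed at drug addition. For suspension cells, settled cells were fixed with cold TCA, then SRB-stained and read at 515 nm. Percent growth was calculated from time-zero, control and treated absorbances.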

K562 = assay: Anticancer activity against human K562 cells assessed as cell growth at 10^-5 M after 48 hrs by SRB assay; assay type: functional; details: K562, 48 h, read-out: Activity
Summary of the method: (§1)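 NCI-60 single-dose screen at one concentration. Cells grown in RPMI 1640 with 5% FBS and 2 mM L-glutamine, plated at 5000–40,000 cells/well, and pre-incubated 24 h at 37 °C in 5% CO2 before DMSO-dissolved drug was added. Cells fixed with TCA, SRB-stained, absorbance read at 515 nm. Percent growth calculated against time-zero and untreated control plates.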

RPMI-8226 = assay: Anticancer activity against human RPMI8226 cells assessed as cell growth at 10^-5 M after 48 hrs by SRB assay; assay type: functional; details: RPMI-8226, 48 h, read-out: Activity
A549 = assay: Anticancer activity against human A549 cells assessed as cell growth at 10^-5 M after 48 hrs by SRB assay; assay type: functional; details: A549, 48 h, read-out: Activity; summary of the method: as §1
NCI-H226 = assay: Anticancer activity against human NCI-H226 cells assessed as cell growth at 10^-5 M after 48 hrs by SRB assay; assay type: functional; details: NCI-H226, 48 h, read-out: Activity
NCI-H522 = assay: Anticancer activity against human NCI-H522 cells assessed as cell growth at 10^-5 M after 48 hrs by SRB assay; assay type: functional; details: NCI-H522, 48 h, read-out: Activity
HCT-15 = assay: Anticancer activity against human HCT15 cells assessed as cell growth at 10^-5 M after 48 hrs by SRB assay; assay type: functional; details: HCT-15, 48 h, read-out: Activity; summary of the method: as §1
HT-29 = assay: Anticancer activity against human HT-29 cells assessed as cell growth at 10^-5 M after 48 hrs by SRB assay; assay type: functional; details: HT-29, 48 h, read-out: Activity; summary of the method: as §1
KM12 = assay: Anticancer activity against human KM12 cells assessed as cell growth at 10^-5 M after 48 hrs by SRB assay; assay type: functional; details: KM12, 48 h, read-out: Activity; summary of the method: as §1
SF-295 = assay: Anticancer activity against human SF295 cells assessed as cell growth at 10^-5 M after 48 hrs by SRB assay; assay type: functional; details: SF-295, 48 h, read-out: Activity
SF-539 = assay: Anticancer activity against human SF539 cells assessed as cell growth at 10^-5 M after 48 hrs by SRB assay; assay type: functional; details: SF-539, 48 h, read-out: Activity
SNB-19 = assay: Anticancer activity against human SNB19 cells assessed as cell growth at 10^-5 M after 48 hrs by SRB assay; assay type: functional; details: SNB-19, 48 h, read-out: Activity
SNB-75 = assay: Anticancer activity against human SNB75 cells assessed as cell growth at 10^-5 M after 48 hrs by SRB assay; assay type: functional; details: SNB-75, 48 h, read-out: Activity
Summary of the method: (§2)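 NCI-60 single-dose screen: cells in RPMI 1640 with 5% FBS and 2 mM L-glutamine, plated at 5000–40,000 cells/well by doubling time, and preincubated 24 h at 37 °C. Compound given at one concentration from DMSO stock. Cells TCA-fixed and SRB-stained, absorbance at 515 nm. Percent growth relative to time-zero and untreated controls; inhibition % = 100 − growth %.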

MDA-MB-435 = assay: Anticancer activity against human MDA-MB-435 cells assessed as cell growth at 10^-5 M after 48 hrs by SRB assay; assay type: functional; details: MDA-MB-435, 48 h, read-out: Activity
SK-MEL-28 = assay: Anticancer activity against human SK-MEL-28 cells assessed as cell growth at 10^-5 M after 48 hrs by SRB assay; assay type: functional; details: SK-MEL-28, 48 h, read-out: Activity
IGROV-1 = assay: Anticancer activity against human IGROV1 cells assessed as cell growth at 10^-5 M after 48 hrs by SRB assay; assay type: functional; details: IGROV-1, 48 h, read-out: Activity; summary of the method: as §1
OVCAR-3 = assay: Anticancer activity against human OVCAR3 cells assessed as cell growth at 10^-5 M after 48 hrs by SRB assay; assay type: functional; details: OVCAR-3, 48 h, read-out: Activity
786-0 = assay: Anticancer activity against human 786-0 cells assessed as cell growth at 10^-5 M after 48 hrs by SRB assay; assay type: functional; details: 786-0, 48 h, read-out: Activity; summary of the method: as §1
ACHN = assay: Anticancer activity against human ACHN cells assessed as cell growth at 10^-5 M after 48 hrs by SRB assay; assay type: functional; details: read-out: Activity; summary of the method: as §1
CAKI-1 = assay: Anticancer activity against human Caki1 cells assessed as cell growth at 10^-5 M after 48 hrs by SRB assay; assay type: functional; details: CAKI-1, 48 h, read-out: Activity; summary of the method: as §1
RXF 393 = assay: Anticancer activity against human RXF393 cells assessed as cell growth at 10^-5 M after 48 hrs by SRB assay; assay type: functional; details: RXF 393, 48 h, read-out: Activity
DU-145 = assay: Anticancer activity against human DU145 cells assessed as cell growth at 10^-5 M after 48 hrs by SRB assay; assay type: functional; details: DU-145, 48 h, read-out: Activity; summary of the method: as §1
MCF7 = assay: Anticancer activity against human MCF7 cells assessed as cell growth at 10^-5 M after 48 hrs by SRB assay; assay type: functional; details: MCF7, 48 h, read-out: Activity; summary of the method: as §1
T47D = assay: Anticancer activity against human T47D cells assessed as cell growth at 10^-5 M after 48 hrs by SRB assay; assay type: functional; details: read-out: Activity; summary of the method: as §2
MDA-MB-468 = assay: Anticancer activity against human MDA-MB-468 cells assessed as cell growth at 10^-5 M after 48 hrs by SRB assay; assay type: functional; details: MDA-MB-468, 48 h, read-out: Activity

SMILES | IC50 [1] | growth at 10 µM (HL-60(TB)) | growth at 10 µM (K562) | growth at 10 µM (RPMI-8226) | growth at 10 µM (A549) | growth at 10 µM (NCI-H226) | growth at 10 µM (NCI-H522) | growth at 10 µM (HCT-15) | growth at 10 µM (HT-29) | growth at 10 µM (KM12) | growth at 10 µM (SF-295) | growth at 10 µM (SF-539) | growth at 10 µM (SNB-19) | growth at 10 µM (SNB-75) | growth at 10 µM (MDA-MB-435) | growth at 10 µM (SK-MEL-28) | growth at 10 µM (IGROV-1) | growth at 10 µM (OVCAR-3) | growth at 10 µM (786-0) | growth at 10 µM (ACHN) | further results
COc1cccc(-c2nc3sccn3c2-c2ccnc(NCCNC(=O)Nc3ccccc3)n2)c1 | > 10 µM | 122% | 99.4% | 55.5% | 101% | 109% | 82.7% | 87.8% | 87.5% | 92% | 110% | 43.8% | 103% | 90.8% | 96.6% | 108% | 97.9% | 109% | 96.8% | 95.5% | growth at 10 µM (CAKI-1): 117%; growth at 10 µM (RXF 393): 107%; growth at 10 µM (DU-145): 102%; growth at 10 µM (MCF7): 96.2%; growth at 10 µM (T47D): 82.5%; growth at 10 µM (MDA-MB-468): 101%
O=C(NCCNc1nccc(-c2c(-c3cccc(O)c3)nc3sccn23)n1)Nc1ccccc1 | > 10 µM | 95.1% | 70.6% | 58.3% | 90.7% | 105% | 57% | 92.7% | 61.9% | 68.8% | 99.5% | 62.4% | 108% | 71.6% | 31.1% | 57.4% | 99.9% | 112% | 100% | 85.3% | growth at 10 µM (CAKI-1): 111%; growth at 10 µM (RXF 393): 86.3%; growth at 10 µM (DU-145): 110%; growth at 10 µM (MCF7): 93.8%; growth at 10 µM (T47D): 74.1%; growth at 10 µM (MDA-MB-468): 51.1%
O=C(NCCNc1nccc(-c2c(-c3cccc(O)c3)nc3sccn23)n1)Nc1cc(C(F)(F)F)cc(C(F)(F)F)c1 | > 10 µM | 97.3% | 72.7% | 45.7% | 57.7% | 101% | 69.5% | 79.2% | 63.1% | 43.1% | 66.8% | 96.5% | 90.8% | 66.1% | 9.9% | 68.8% | 65.2% | 82.2% | 82% | 65.9% | growth at 10 µM (CAKI-1): 72.3%; growth at 10 µM (RXF 393): 41.4%; growth at 10 µM (DU-145): 97.1%; growth at 10 µM (MCF7): 67.5%; growth at 10 µM (T47D): 72%; growth at 10 µM (MDA-MB-468): 57.8%
COc1cccc(-c2nc3sccn3c2-c2ccnc(NCCNC(=O)c3ccccc3)n2)c1 | > 10 µM | 94.2% | 67.5% | 41.6% | 75.3% | 79.3% | 61.8% | 81.9% | 53.5% | 87.8% | 85.4% | 97.7% | 110% | 92.6% | 55.2% | 64.2% | 69.2% | 89.2% | 78.4% | 65.8% | growth at 10 µM (CAKI-1): 84.3%; growth at 10 µM (RXF 393): 86.3%; growth at 10 µM (DU-145): 100%; growth at 10 µM (MCF7): 81.7%; growth at 10 µM (T47D): 61.9%; growth at 10 µM (MDA-MB-468): 79.4%
COc1cccc(-c2nc3sccn3c2-c2ccnc(NCCNC(=O)c3ccccc3O)n2)c1 | 7.5 µM | 99.5% | 59.4% | 26% | 82.5% | 97.7% | 61.7% | 66.1% | 96.4% | 77.2% | 101% | 98% | 118% | 103% | 54.3% | 77.1% | 60.9% | 75% | 91% | 62% | growth at 10 µM (CAKI-1): 68.8%; growth at 10 µM (RXF 393): 78.9%; growth at 10 µM (DU-145): 94.5%; growth at 10 µM (MCF7): 88.5%; growth at 10 µM (T47D): 60.1%; growth at 10 µM (MDA-MB-468): 102%
